# Calls of active or inactive are those of the source. The rule behind the calls is not given here.
# Tests used:
# [1] = Inhibition of Mycobacterium tuberculosis fatty acid synthase 1 expressed in Mycobacterium smegmatis mc2 2700 assessed as NADPH oxidation at 100 uM of NADPH by spectrophotometry
# Method in brief: (§1)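 Purified Mtb FASI (from M. smegmatis Δfas1 attB::Mtb fas1, ammonium sulfate, DE52, gel filtration), 1–3 μg in 1 ml: 50 μM acetyl-CoA, 40 μM malonyl-CoA, 100 μM NADPH, 5 mM DTT, 400 mM potassium phosphate pH 7.4; inhibitor in DMSO (≤0.05 ml/ml). Linear A340 decrease over 10 min at 37°C; IC50 from Dixon plot x-intercept at 100 μM NADPH.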
# [2] = test system: Mycobacterium tuberculosis; assay: Inhibition of Mycobacterium tuberculosis fatty acid synthase 1 expressed in Mycobacterium smegmatis mc2 2700 assessed as NADPH oxidation by spectrophotometry; method in brief: as §1
# [3] = test system: Mycobacterium tuberculosis; assay: Inhibition of Mycobacterium tuberculosis fatty acid synthase 1 expressed in Mycobacterium smegmatis mc2 2700 assessed as [2-14C]]malonyl-CoA incorporation into fatty acid at 3000 uM
# [4] = test system: Mycobacterium tuberculosis; assay: Inhibition of Mycobacterium tuberculosis fatty acid synthase 1 expressed in Mycobacterium smegmatis mc2 2700 assessed as [2-14C]]malonyl-CoA incorporation into fatty acid at 6000 uM
# [5] = Inhibition of Mycobacterium tuberculosis fatty acid synthase 1 expressed in Mycobacterium smegmatis mc2 2700 assessed as NADPH oxidation using variable concentration of NADPH by spectrophotometry
# [6] = test system: Mycobacterium tuberculosis; assay: Inhibition of Mycobacterium tuberculosis fatty acid synthase 1 expressed in Mycobacterium smegmatis mc2 2700 assessed as NADPH oxidation upto 100 mM by spectrophotometry
# Method in brief: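 NADPH oxidation by purified Mtb FASI (1–3 μg/ml), 50 μM acetyl-CoA, 40 μM malonyl-CoA, 100 μM NADPH, 5 mM DTT, 400 mM potassium phosphate pH 7.4, 37°C, A340 decrease over 10 min; inhibitor added from DMSO at up to 100 mM, percent inhibition read.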
SMILES,IC50 [1] [µM],inhibition [3] [%],inhibition [4] [%],also measured
CC(C)(C)OC(=O)c1cnc(Cl)cn1,15.1,–,–,–
O=C(O)c1cnccn1,–,6,37,Activity [2]: Dose-dependent effect
CC[C@@H](CO)NCCN[C@@H](CC)CO,–,–,–,Activity [4]: inactive
NC(=O)c1cnccn1 [PYRAZINAMIDE],8930,6,37,IC50 [5]: 8930 µM; Ki [5]: 2570 µM; Activity [2]: Dose-dependent effect
CC(C)(C)OC(=O)c1cnc(F)cn1,4.3,–,–,–
NC(=O)c1ccccc1,–,–,–,inhibition [6]: 15%
NC(=O)c1cnc(Cl)cn1,15.1,39,–,IC50 [5]: 151 µM; Ki [5]: 55 µM; Activity [2]: Dose-dependent effect
CCCOC(=O)c1cnc(F)cn1,1.5,–,66,–
CCCOC(=O)c1cnc(Cl)cn1,5.9,–,66,–
CC(C)(C)NC(=O)c1cnc(Cl)cn1,8.7,–,–,–
CCCOC(=O)c1cnccn1,1720,6,37,–
CCCNC(=O)c1cnc(Cl)cn1,8.1,6,37,–
C/C=C/C/C=C/CCC(=O)[C@H]1O[C@H]1C(N)=O,–,–,62,Activity [3]: inactive
CC(C)(C)OC(=O)c1cnccn1,1360,–,–,–
